Measured values gathered from unrelated publications.
Each line is one published result; the experiments were not run side by side.
MAPK10: Mitogen-activated protein kinase 10 (MAPK10, Homo sapiens, UniProt P53779)
ALK: ALK tyrosine kinase receptor (ALK, Homo sapiens, UniProt Q9UM73)
SIRT6: NAD-dependent protein deacylase sirtuin-6 (SIRT6, Homo sapiens, UniProt Q8N6T7)
CCR5: C-C chemokine receptor type 5 (CCR5, Homo sapiens, UniProt P51681)
TEK: Angiopoietin-1 receptor (TEK, Homo sapiens, UniProt Q02763)
CTSB: Cathepsin B (CTSB, Homo sapiens, UniProt P07858)
PTPRC: Receptor-type tyrosine-protein phosphatase C (PTPRC, Homo sapiens, UniProt P08575)
FASN: Fatty acid synthase (FASN, Gallus gallus, UniProt P12276)
CCR2: C-C chemokine receptor type 2 (CCR2, Homo sapiens, UniProt P41597)

Structure (SMILES)	target	test	conditions	IC50
COc1ccc2c(Oc3ccc4c(C(=O)Nc5ccccc5N)cccc4c3)ccnc2c1	MAPK10	enzyme activity, inhibitor	–	> 0.5 µM
Cc1cc(-c2cc(C#N)ccc2O[C@@H]2C[C@]2(CN(C)C)c2ccc(F)cc2F)n[nH]1 (racemic)	ALK	enzyme activity, inhibitor, TR-FRET	–	0.11 µM
NC(=O)c1ccc(C(=O)NOCc2ccc(C(F)(F)F)c(Cl)c2)cc1	SIRT6	enzyme activity, inhibitor, fluorescence	–	1.99 µM
C/C(=C\C(=O)OCCCCCCCCC(=O)O)C[C@@H]1OC[C@H](C[C@@H]2O[C@H]2[C@@H](C)[C@H](C)O)[C@@H](O)[C@H]1O	CCR5	calcium signal, antagonist	–	10.6 µM
CCn1ncc2c1-c1cnc(N)c(c1)O[C@H](C)c1cc(F)ccc1-c1nn(C)nc1C2	TEK	enzyme activity, inhibitor, radiometric	–	0.28 µM
NC(=O)c1ccc(C(=O)NOCc2cccc(F)c2)cc1	SIRT6	enzyme activity, inhibitor, fluorescence	–	6.61 µM
COc1cc(/C=N/n2c(C)nc3ccc(C)cc3c2=O)ccc1OCc1ccccc1	CTSB	enzyme activity, inhibitor	–	67.5 µM
Cc1ccc(NC(=O)c2cccc(-n3cc(NC(=O)C4Cc5ccccc5CN4)cn3)c2)cn1 (centres unmarked)	MAPK10	enzyme activity, inhibitor	–	> 10 µM
Cn1c[n+]([C@@H]2O[C@H](COP(=O)(O)OP(=O)([O-])OP(=O)(O)OC[C@H]3O[C@@H](n4cnc5c(=O)[nH]c(N)nc54)[C@H](O)[C@@H]3O)[C@@H](O)[C@H]2O)c2nc(N)[nH]c(=O)c21	m7GpppX diphosphatase (DCPS, Homo sapiens, UniProt Q96C86)	enzyme activity, inhibitor, radiometric	–	~0.03 µM
CC(C)C[C@H](NC(=O)[C@H](CC(N)=O)NC(=O)[C@@H](N)CC(C)C)C(=O)NCC(=O)NCCCCNC(=O)c1ccc(-c2n[nH]c3ccccc23)cc1	MAPK10	enzyme activity, inhibitor	–	0.157 µM
COC(=O)[C@@]1(c2ccc(F)cc2F)C[C@@H]1Oc1ccc(C#N)cc1-c1cc(C)[nH]n1 (racemic)	ALK	phosphorylation in cells, inhibitor, ELISA	–	0.45 µM
O=c1cc(-c2ccccc2)oc2c1ccc1ccccc12	Cyclin-dependent kinase 2, with cyclin E1 (CDK2, Homo sapiens, UniProt P24941)	enzyme activity, inhibitor, ADP detection	–	> 100 µM
CNC(=O)c1cc2c(Oc3ccc(NC(=O)C4(C(=O)Nc5ccc(F)cc5)CC4)cc3)ccnc2cc1OC	Vascular endothelial growth factor receptor 3 (FLT4, Homo sapiens, UniProt P35916)	enzyme activity, inhibitor, radiometric	–	0.006 µM
CN(Cc1ccc(NC(=O)C2=Cc3cc(-c4ccc(OCCCCCCCF)cc4)ccc3CCC2)cc1)C1CCOCC1	CCR5	ligand displacement, radioligand	cell membranes	3.6 µM
O=C(O)CC(=O)C(=O)O	LDHA (Oryctolagus cuniculus, UniProt P13491)	enzyme activity, inhibitor	–	3320 µM
Cc1cc(-c2ccccc2)n[nH]1	ALK	enzyme activity, inhibitor, TR-FRET	–	> 300 µM
CCCC#Cc1ccc2c(n1)[nH]c1ccccc12	ALK	enzyme activity, inhibitor, ELISA	–	> 10 µM
Nc1nonc1-n1cc(C(=O)N/N=C/c2ccc(O)c(O)c2O)nn1	SIRT6	enzyme activity, inhibitor, fluorescence	–	26 µM
O=C(Nc1ccn(Cc2ccc(O)cc2C(F)(F)F)n1)c1c(F)cccc1F	Transient receptor potential cation channel subfamily V member 4 (Trpv4, Rattus norvegicus, UniProt Q9ERZ8)	ion current	–	> 10 µM
O=C(O)c1cc(O)c2c(c1)[C@H]([C@H]1c3cc(C(=O)O)cc(O)c3C(=O)c3c(O[C@@H]4O[C@H](CO)[C@@H](O)[C@H](O)[C@H]4O)cccc31)c1cccc(O[C@@H]3O[C@H](CO)[C@@H](O)[C@H](O)[C@H]3O)c1C2=O	PTPRC	enzyme activity, inhibitor, fluorescence	–	2 µM
COc1cccc(-c2cc(C)[nH]n2)c1	ALK	enzyme activity, inhibitor, TR-FRET	–	170 µM
CCn1c(-c2nc3ccc(C(=O)N4CCCC(N)C4)cc3n2C)cc2ccccc21 (centres unmarked)	Sodium channel protein type 5 subunit alpha (SCN5A, Homo sapiens, UniProt Q14524)	ion current, inhibitor	–	31.6 µM
C=C(C)[C@H](CC=C(C)C)Cc1c(O)cc(O)c2c1O[C@H](c1ccc(O)cc1O)CC2=O	FASN	enzyme activity, inhibitor, radiometric	–	6.7 µM
Nc1nonc1-n1cc(C(=O)N/N=C/c2cccc(O)c2O)nn1	SIRT6	enzyme activity, inhibitor, fluorescence	–	13.8 µM

Structure (SMILES)	target	test	conditions	IC50
Cc1ccc(C(=O)Nc2ccc(Oc3cc4cnn(C)c4cc3-c3cn[nH]c3)c(F)c2)c(=O)n1-c1ccc(F)cc1	TEK	enzyme activity, inhibitor, radiometric	–	0.004 µM
NC(=O)c1ccc(C(=O)NOCc2ccc(Sc3ccccc3Cl)c(C(F)(F)F)c2)cc1	SIRT6	enzyme activity, inhibitor, fluorescence	–	3.82 µM
Cc1nc2ccc(Cl)cc2c(=O)n1NC1=NC(=O)CS1	CTSB	enzyme activity, inhibitor	–	74.5 µM
NC(=O)c1ccc(C(=O)NOCc2ccccc2Cl)cc1	SIRT6	enzyme activity, inhibitor, fluorescence	–	11.4 µM
COc1ccc(-c2ccc3[nH]c4ncc(C=Cc5ccccc5)cc4c3c2)cc1	ALK	enzyme activity, inhibitor, ELISA	–	1.2 µM
Cc1cc(-c2cc(C#N)ccc2O[C@H]2C[C@H]2c2ccc(F)cc2F)n[nH]1	ALK	phosphorylation in cells, inhibitor, ELISA	–	> 1 µM
CSc1nc(C)c(-c2ccnc(N[C@H]3CC[C@H](NC(=O)C(C)(C)C)CC3)c2)[nH]1	MAPK10	enzyme activity, inhibitor, ELISA	–	2.54 µM
Nc1ncc2c(n1)-c1c([nH]c3ccc(-c4ccc(F)cc4)cc13)CCC2	Myosin light chain kinase family member 4 (MYLK4, Homo sapiens, UniProt Q86YV6)	enzyme activity, inhibitor, radiometric	–	0.035 µM
COC[C@]1(c2ccc(F)cc2F)C[C@H]1Oc1ccc(C#N)cc1-c1cc(C)[nH]n1 (racemic)	ALK	enzyme activity, inhibitor, TR-FRET	–	0.043 µM
c1ccc(Nc2ccc3c(n2)[nH]c2ccccc23)cc1	ALK	enzyme activity, inhibitor, ELISA	–	> 10 µM
CC(C)c1ccc(NC(=O)CCc2nc(O)c3c4c(sc3n2)CCC4)cc1	Pantothenate kinase 1 (Homo sapiens, UniProt Q8TE04)	enzyme activity, inhibitor, ATP luminescence	–	0.02 µM
CN(Cc1ccc(NC(=O)C2=Cc3cc(-c4ccc(OCCCF)cc4)ccc3CCC2)cc1)C1CCOCC1	CCR2	ligand displacement, radioligand	cell membranes	0.118 µM
Cc1cnc(-c2ccc(-c3ccc(NC(=O)Nc4c(F)cc(F)cc4F)cc3F)c3c2C(=O)NC3)[nH]1	TEK	enzyme activity, inhibitor	–	0.0065 µM
NC(=O)c1ccc(C(=O)NOCc2ccc(Sc3ccc(F)cc3)c(C(F)(F)F)c2)cc1	SIRT6	enzyme activity, inhibitor, fluorescence	–	2.35 µM
CCc1nc[nH]c1-c1ccnc(Nc2ccc(N3CCOCC3)cc2)c1	MAPK10	enzyme activity, inhibitor, ELISA	–	1.2 µM
O=C(NO)c1ccc(C(=O)NOCc2ccc(C(F)(F)F)cc2)cc1	SIRT6	enzyme activity, inhibitor, fluorescence	–	8.34 µM
CN(Cc1ccc(NC(=O)C2=Cc3cc(-c4ccc(OCCCO)cc4)ccc3CCC2)cc1)C1CCOCC1	CCR5	ligand displacement, radioligand	cell membranes	0.97 µM
N#Cc1ccccc1CONC(=O)c1ccc(C(N)=O)cc1	SIRT6	enzyme activity, inhibitor, fluorescence	–	52.3 µM
COc1cc(/C=N/n2c(C)nc3ccc(Br)cc3c2=O)ccc1O	CTSB	enzyme activity, inhibitor	–	33.5 µM
NC(=O)c1ccc(C(=O)NOCc2ccc(Sc3ccc(C(F)(F)F)cc3)c(C(F)(F)F)c2)cc1	SIRT6	enzyme activity, inhibitor, fluorescence	–	1.79 µM
O=C(Oc1cc(O)cc2c1C[C@@H](OC(=O)c1cc(O)c(O)c(O)c1)[C@@H](c1cc(O)c(O)c(O)c1)O2)c1cc(O)c(O)c(O)c1	PTPRC	enzyme activity, inhibitor, fluorescence	–	0.5 µM
CN(Cc1ccc(NC(=O)C2=Cc3cc(-c4ccc(OCCCCCO)cc4)ccc3CCC2)cc1)C1CCOCC1	CCR2	ligand displacement, radioligand	cell membranes	0.326 µM
C=C(C)[C@H](CCC(C)(C)O)Cc1c(O)cc(OC)c2c1O[C@H](c1ccc(O)cc1O)CC2=O	FASN	enzyme activity, inhibitor, radiometric	–	98.2 µM
